# Test results: article PMC6541004 (Antiviral research, 2018)
# Read-outs that look alike come from different tables or passages of the source.
# Legend:
# DENV2 NS2B-NS3pro = DENV2 NS2B-NS3pro (Dengue virus type 2, UniProt P14340); assay: In vitro protease assay; type: biochemical
# BHK-21 cells = assay: Cell-based cytotoxicity assay; parameters: species or system Baby Hamster
# DENV2 = assay: Plaque assay of DENV2 infectivity; type: cell-based; settings: Dengue virus, DENV2, read-out: EC50 (PFU)
# DENV2 replicon = assay: microbe, parasite or virus in culture; type: cell-based; settings: Dengue virus, DENV2, BHK-21, 24 h, read-out: EC50 (replicon)
# actin = settings: read-out: IC50 of inhibition of actin polymerization; ref Dhar et al., 2015; cited from earlier work
# [1] = system: oleic acid-induced LD in DENV2 infected BHK-21 cells; assay: Oil Red O staining of lipid droplets; type: cell-based; settings: 0.1 mM oleic acid-BSA, 5 μM, 24 h, absorbance at 405 nm
# Procedure, shortened: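 BHK-21 cells in MEM with 10% FBS were infected with DENV2 at MOI 1 for 1 h. They were then incubated for 24 h in MEM with 0.1 mM oleic acid-BSA plus test compound (5 μM in imaged wells), with 1% DMSO as negative control. Cells were PBS-washed, fixed in 4% paraformaldehyde for 10 min, and stained with ORO and DAPI. Dye was extracted in 100% isopropanol and read at A405. Duplicates were averaged.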
# [2] = Cell-based cytotoxicity assay; parameters: species or system Baby Hamster; settings: hamster
# [3] = read-out: IC50 (protease activity), mean ± SD of two replicates, 25 nM DENV2 protease, 25 μM substrate Bz-Nle-Lys-Arg-Arg-AMC, 30 min, inhibitor concentrations 1.56-200 μM
# DENV2 NS2B-NS3pro, sequence (P14340 1476-1653): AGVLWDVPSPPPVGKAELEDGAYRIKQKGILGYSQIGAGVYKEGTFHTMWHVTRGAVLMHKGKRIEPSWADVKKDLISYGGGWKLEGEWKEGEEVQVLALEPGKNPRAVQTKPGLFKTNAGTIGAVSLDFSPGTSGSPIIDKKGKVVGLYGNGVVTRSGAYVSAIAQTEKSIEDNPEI
# DENV2 NS2B-NS3pro, sequence (P14340 1398-1437): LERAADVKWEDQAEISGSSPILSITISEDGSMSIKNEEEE
Structure (SMILES),IC50 (DENV2 NS2B-NS3pro; [3]) [µM],CC50 (BHK-21 cells) [µM],EC50 (DENV2) [µM],EC50 (DENV2 replicon) [µM],IC50 (DENV2 NS2B-NS3pro) [µM],IC50 (actin) [µM],"oleic acid-induced lipid droplets (LD), Oil Red O [1]",CC50 at 24 h ([2]; BHK-21 cells) [µM],CC50 at 24 h [2] [µM]
COc1cc(C=C2CCCC(=Cc3ccc(O)c(OC)c3)C2=O)ccc1O [CC5],61 ± 8.7,25.5 ± 2.64,,,,,,,
"COc1cc(C=CC(=O)CC(=O)C=Cc2ccc(O)c(OC)c2)ccc1O [CC1, 1,7-bis(4-hydroxy-3-methoxyphenyl)-1,6-heptadiene-3,5-dione, reference compound]",,,14 ± 4.62,13.9 ± 2.08,66 ± 13.1,16,affected LD levels,49 ± 8.24,
COc1cc(/C=C2\CC/C(=C\c3ccc(O)c(OC)c3)C2=O)ccc1O [CC4],43.9 ± 10.1,,,,,,,,
"O=C(/C=C/c1ccc(O)cc1)CC(=O)/C=C/c1ccc(O)cc1 [CC2, Bisdemethoxycurcumin]",,,6.49 ± 0.22,26.4 ± 3.67,36.2 ± 9.67,,,,43.4 ± 5.19
